# Sampled rows, rich in hits. Any-hit rate of the full collection: about 2.6%.
# Hep lipid drop = inhibitors of hepatocyte lipid droplet formation, primary screen, imaging, high-throughput imaging, BODIPY stain; hit rate 0.4% among 240,000; inhibition, % at 6.5 µM; AML12 mouse hepatocytes, oleate lipid droplets; AID 1656, 2009;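 active means lipid droplet intensity inhibited by at least 50%, with more than 500 cells counted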
#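 Technique: fluorescence imaging, 20x objective, two fields per well / Assay system: AML12 hepatocytes (mouse) / Measure: % inhibition of lipid droplet signal / Doses: 6.5 µM single-point dosing / Incubation: overnight exposure / Reagent: 100 µM oleic acid challenge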
# MEKK2mut PB1 HTS = MEK5 binding signal on mutant MEKK2 PB1, primary screen, biochemical, multiplex bead flow cytometry, Alexa488-MEK5 | percent response, % at 10 µM | Alexa488-MEK5 binding to MEKK2 mutant | AID 1530, 2009 | hit rate 0.35% among 290,000; in the data active means percent response above about 24%, passing the limit was not always enough
# MEKK2wt PB1 HTS = modulators of MEK5 binding to wildtype MEKK2, primary screen, biochemical, multiplex bead flow cytometry, Alexa488-MEK5 | Mitogen-activated protein kinase kinase kinase 2 (Homo sapiens), Q9Y2U5 | Alexa488-MEK5 binding to MEKK2 WT; actives lie on both sides | binding response (% of control), % at 10 µM | hit rate 1.1% among 290,000 | AID 1531, 2009; in the data active means binding response below about 67% or above about 130%
# MEKK3 PB1 HTS = modulators of MEKK3-MEK5 PB1 binding, primary screen, biochemical, wildtype MEKK3, multiplex bead flow cytometry, Alexa488-MEK5. Mitogen-activated protein kinase kinase kinase 3 (Homo sapiens), Q99759. bead-based flow cytometry, Alexa488-MEK5 binding to MEKK3; actives lie on both sides; 0 = blocked by unlabeled MEK5, 100 = vehicle. binding response (% of control), % at 10 µM. hit rate 1.4% among 290,000;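 active means binding response more than 3 SD above or below the average of its plate-row segment, actives on both sides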;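 further: Alexa488 bead fluorescence after subtracting the streptavidin-only scavenger bead signal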
# Target sequence (Q99759 whole entry, looked up): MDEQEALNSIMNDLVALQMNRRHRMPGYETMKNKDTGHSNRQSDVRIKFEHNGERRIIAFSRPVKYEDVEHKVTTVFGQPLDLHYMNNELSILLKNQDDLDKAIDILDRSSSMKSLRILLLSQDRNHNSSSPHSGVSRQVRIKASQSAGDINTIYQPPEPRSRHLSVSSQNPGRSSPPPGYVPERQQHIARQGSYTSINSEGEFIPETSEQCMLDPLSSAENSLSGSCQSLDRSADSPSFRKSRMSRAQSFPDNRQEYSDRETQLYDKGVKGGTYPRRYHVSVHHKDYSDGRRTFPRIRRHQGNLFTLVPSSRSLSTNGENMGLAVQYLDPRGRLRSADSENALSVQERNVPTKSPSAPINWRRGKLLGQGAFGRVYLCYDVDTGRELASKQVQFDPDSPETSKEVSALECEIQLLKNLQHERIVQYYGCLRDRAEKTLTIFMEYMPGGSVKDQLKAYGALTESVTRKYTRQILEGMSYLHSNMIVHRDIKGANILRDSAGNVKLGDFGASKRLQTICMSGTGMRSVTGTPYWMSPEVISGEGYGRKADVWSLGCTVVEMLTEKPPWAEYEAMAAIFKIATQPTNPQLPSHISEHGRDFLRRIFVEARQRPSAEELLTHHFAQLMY
# * marks the source's active call; other numbers are inactive results; . = no result given; [ ] = dose if it differs, or a comment.
SMILES,Hep lipid drop,MEKK2mut PB1 HTS,MEKK2wt PB1 HTS,MEKK3 PB1 HTS
CCOCCCNc1nc2c(C)cccn2c(=O)c1/C=C1\SC(=S)N(C(C)CC)C1=O (stereo not drawn),86*,127*,.,28*[inhibitor]
CCC1CCCCN1CCCNC(=O)C1CCN(c2nnc(-n3cccc3)s2)CC1 (stereo not drawn),-1,14,141*,102
CN(C)c1nc(-c2cn(CCC#N)c3ccccc23)cs1,-2,-6,-15*,97
COc1cc(/C=C2/SC(=S)N(CC(=O)O)C2=O)ccc1OCC(=O)Nc1ccc(C)c(C)c1,2,-4,96,99
COc1ccc(CNC(=O)COc2ccc(Br)c(C)c2)cc1,3,14,106,113
Cc1occc1C(=O)NNC(=O)c1ccccc1F,3,0,100,97
Cc1cc(C)cc(NC(=O)CSc2nc3ccccc3nc2N2CCCCC2)c1,36,-9,89,98
CC(C)CCN1CCC(N)=NC1=O,4,534*,422*,122
COc1ccc(CN(C)CC(O)COC(c2ccc(OC)cc2)c2ccc(OC)cc2)cc1 (stereo not drawn),-8,9,147*,107
COc1ccc(Br)cc1/C=C/C(=O)Nc1ccc2ccccc2c1,52*,5,112,104
CC(C)Sc1cc(Cl)nc(NC(=O)Nc2ccccc2)n1,-11,-1,99,102
CC(C)(C)c1ccc(S(=O)(=O)Nc2ccc(Cc3ccncc3)cc2)cc1,67*,0,105,105
CCOc1ccc(CCNS(=O)(=O)c2cccc3nsnc23)cc1OCC,1,0,99,95
Cc1ccc(/C=N/n2c(-c3ccc(Cl)cc3)n[nH]c2=S)o1,11,0,99,106
COC(=O)CCC(=O)OC1(C)C(=O)C2=CN(CC3CC3)C(c3ccc(OC)cc3)=CC2=C(Br)C1=O (stereo not drawn),6,-8,-10*,93
Cc1ccc(NC(=O)c2ccco2)c(NC(=O)c2ccccc2)c1,0,-26,-12*[inhibitor],0.0*[inhibitor]
CCOc1ccc(/C=C/C2=Cc3c(sc(NC(=O)CSc4n[nH]c(N)n4)c3C#N)C(C)(C)C2)cc1,.,-8,31*,89
O=C1CC(=C(c2ccccc2)c2ccccc2)C(=O)N1CCCN1CCN(c2cccc(Cl)c2)CC1,-16,19,120,112
CC(C)Cc1ccc(CN2CCCC(NC(=O)CCN3CCCO3)C2)cc1 (stereo not drawn),11,22,134*,106
O=C(Nc1ccc(Cl)cc1)C1CCN(C(=O)c2cccs2)CC1,0,6,105,102
CC1(C)OC(=O)C(=Cc2ccc(-c3ccc(S(N)(=O)=O)cc3)o2)C(=O)O1,15,-42,2.0*[inhibitor],2.0*[inhibitor]
COc1ccc(CN2CC[C@H]3C=CC[C@@H](C(=O)NCCc4ccccc4)[C@H]3C2=O)cc1OC,.,1,101,98
CC1(C)N=C(N)N=C(N)N1c1ccc(OCCCOc2ccccc2)c(Cl)c1,-62,46*,165*,116
CCC(C)(C)NC(=O)C1CCN(S(=O)(=O)c2cccs2)CC1,6,81*,296*,93
Cc1cccc(C(=O)N/C(=C\c2ccc(C)o2)C(=O)O)c1,2,2,-3.0*,98
SMILES,Hep lipid drop,MEKK2mut PB1 HTS,MEKK2wt PB1 HTS,MEKK3 PB1 HTS
CCOc1ccc2nc(N(CCN(CC)CC)C(=O)/C=C/c3cccs3)sc2c1,-3,16,157*,109
O=C(Oc1ccc(OC(=O)c2ccco2)c(S(=O)(=O)c2ccc(Br)cc2)c1)c1ccco1,.,-2,100,101
O=C(Nc1ccncc1)C1COc2ccccc2O1 (stereo not drawn),3,-4,94,87
CC(C)=CCC/C(C)=C/CCC(C)NCCN1CCNCC1 (stereo not drawn),.,48*,224*,110
S=C(Nc1cc(Cl)cc(Cl)c1)NC1CCN(Cc2ccccc2)CC1,-8,10,135*,103
OCCn1c(Cl)nc2ccccc21,-12,4,110,115
O=C(O)CSc1ncnc2sc3c(c12)CCCC3,0,-6,90,93

# Source: PubChem BioAssay
